# Assay outcomes: PubChem BioAssay, Broad Institute
# The list is not random: actives were taken first. Their share in the collection is about 2%.
# RAD54 inh: inhibitors of human RAD54 branch migration, primary screen, biochemical, fluorescence, single point; inhibition, % at 10.4 µM; RAD54 Holliday junction branch migration, FAM/BHQ fluorescence; 360,000 compounds, 0.14% hits;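 active = mean normalized replicate activity at least 40 and at least half of replicates scoring 40 or more; inconclusive = only one of the two criteria met; inactive = mean below 40 and under half of replicates reaching 40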;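 also: 0% = median of neutral control wells and 100% = median of positive control wells; inhibitors cause a drop in the FAM fluorescence signal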
# XiGFP reactiv: activators of inactive X chromosome reactivation, primary screen, imaging, XiGFP fibroblasts, GFP high-content imaging, set 2. 360,000 compounds, 0.055% hits. XiGFP mouse fibroblasts, % GFP-positive cells imaging, 3 d; cells co-treated with 5-aza-dC sensitizer; scaled so ellipticine positive control = 100%. activation, % at 7.58 µM;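 active = mean normalized replicate activation at least 10% and every replicate at or above 10%; inconclusive = only one of the two criteria met; inactive = mean below 10% and not all replicates reach 10%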;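 also: 0% = median of on-plate neutral control wells and 100% = ellipticine 6 µM median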
#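 System: 68-5-11 XiGFP fibroblast line | Buffer or medium: DMEM containing 5-aza-dC | Compound: Single point | Times: Compounds 3 days, fix/stain 15 min at room temperature | Benchmarks: Positive control ellipticine, 6 µM final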
# PglD inh: C. jejuni PglD acetyltransferase inhibitors, primary screen, biochemical, DTNB colorimetric, single point | inhibition, % at 12.5 µM | purified PglD enzyme, DTNB colorimetric CoA detection | UDP-N-acetylbacillosamine N-acetyltransferase PglD (Campylobacter jejuni) | 360,000 compounds, 0.098% hits; in the data active = inhibition above about 16%, passing the limit was not always enough; inconclusive = no clear call, values can overlap the other calls
# rRNA inh HTS: reduced GFP signal of wild-type E. coli, primary screen, bacterial rRNA inhibitor project, GFP/RFP fluorescence, OD600, single point; E. coli WT GFP vs humanized-ribosome RFP mutants, 24 h; active compounds read low; DMSO median 0, no signal -100; GFP signal change (wild-type ribosome), % (concentration not given with the values); 350,000 compounds, 1.6% hits;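 active = significant combined selectivity score with lowered wild-type GFP, culture density cut under 30%, mutant RFP and density less affected; inactive = any of these conditions unmet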
# E-selectin induc: E-selectin induction in HUVECs, primary screen, imaging, HUVEC, immunofluorescence imaging, single point; normalized: neutral wells 0, TNF-alpha wells 100; 260,000 compounds, 0.37% hits; P16581; activation, % at 7.58 µM;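 active = mean E-selectin-positive cell signal at least 10% of the positive control, reached in at least 60% of replicates, without over 20% cell loss; inconclusive = no rule given, readout overlaps actives, possibly toxicity-flagged; inactive = the rest, including those meeting only one limit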
# Target sequence (P16581 whole entry, looked up): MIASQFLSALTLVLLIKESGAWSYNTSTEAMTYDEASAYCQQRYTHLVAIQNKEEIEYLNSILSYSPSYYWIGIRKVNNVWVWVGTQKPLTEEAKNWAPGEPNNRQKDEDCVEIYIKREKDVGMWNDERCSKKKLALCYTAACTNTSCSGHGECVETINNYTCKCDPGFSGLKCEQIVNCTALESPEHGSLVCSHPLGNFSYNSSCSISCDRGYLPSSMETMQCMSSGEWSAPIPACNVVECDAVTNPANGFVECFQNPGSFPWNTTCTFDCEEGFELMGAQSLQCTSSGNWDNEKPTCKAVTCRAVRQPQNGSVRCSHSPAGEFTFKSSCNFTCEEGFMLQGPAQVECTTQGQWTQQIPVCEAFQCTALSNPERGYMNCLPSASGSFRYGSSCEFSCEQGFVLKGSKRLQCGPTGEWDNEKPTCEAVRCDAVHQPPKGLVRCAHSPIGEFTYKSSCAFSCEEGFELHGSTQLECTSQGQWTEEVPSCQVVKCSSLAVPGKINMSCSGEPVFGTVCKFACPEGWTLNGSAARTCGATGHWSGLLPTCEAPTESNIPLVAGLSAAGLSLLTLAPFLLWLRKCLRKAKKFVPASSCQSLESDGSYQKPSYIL
#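 Test system: HUVEC | Signal: Immunofluorescence imaging | Read-out: Percent E-selectin-positive cells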
# RAD52 anneal inh: RAD52 DNA annealing inhibitors, primary screen, biochemical, FRET, single point, set 2; inhibition, % at 18.7 µM; 360,000 compounds, 0.46% hits; AID 651710, 2012; recombinant RAD52 DNA annealing, FRET fluorescence; DNA repair protein RAD52 homolog (Homo sapiens), P43351;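 active = every replicate showing at least 50% inhibition; inconclusive = mean inhibition at least 50% but not in every replicate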
# PglD confirm: PglD acetyltransferase inhibitors, confirmation, biochemical, DTNB absorbance, single point, cherry-picked samples; shares compounds with PglD inh; 320 tested, under 10 active; AID 743156, 2013; inhibition, % at 20 µM; Purified C. jejuni PglD, DTNB absorbance 412 nm;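 active = mean inhibition across replicates of at least 20% with every single replicate also at 20% or more; inconclusive = mean inhibition at least 20% but some replicate falls below 20%; inactive = mean inhibition under 20% and not all replicates reach it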;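 also: initial rate of CoA release by acetyl transfer from AcCoA to the UDP-4-amino sugar; 0% = median of neutral control wells and 100% = median of positive control wells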
# RAD52 DNA ctr: DNA-binding compounds via dye displacement, dose response, artefact control for RAD52 inhibitor project, biochemical, fluorescence polarization, cherry-pick; Salmon sperm DNA/acridine orange FP displacement; 1,000 compounds, 8% hits; shares compounds with RAD52 anneal inh; AC50, µM;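 active = fitted half-maximal concentration for signal loss at or below twice the highest dose tested, in every separate run, actives reach about 64 µM in these data; inconclusive = runs disagree, or flat partial signal loss, or poor fit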
# An asterisk follows results filed as active; i = inactive; ? = inconclusive; . = no result shown.
SMILES,RAD54 inh,XiGFP reactiv,PglD inh,rRNA inh HTS,E-selectin induc,RAD52 anneal inh,PglD confirm,others
CCCCN1C(=O)c2ccc(C(=O)Nc3ccc(C)c(S(=O)(=O)N(C)C)c3)cc2C1=O,1,.,25*,.,.,.,-1,
CCC1CCCCN1C(=O)CSc1nnc(-c2ccc(Cl)cc2)o1 (stereo unspecified),-7,0,-3,1,.,-8,.,
Cc1ccc(C2=C(CC(=O)O)C(=O)CC2)cc1,-19,0,-1,.,.,.,.,
CCOC(=O)c1[nH]c(C)c(C(=O)OCC(=O)N2CCCCC2C)c1C (stereo unspecified),-4,.,23*,.,.,.,-2,
Cc1ccc2nc(/C(C#N)=N/O)[nH]c2c1,-6,.,38*,.,.,.,-12,
CNC(=O)CCCc1nc(-c2ccccc2Cl)no1,8,.,24*,1,.,1,-6,
O=C(c1cc(-c2ccc(Cl)cc2)on1)N1CCOCC1,2,.,24*,3,.,-1,2,
O=C(CN1CCOCC1)NCC[C@@H]1CC[C@@H](NS(=O)(=O)c2ccc(F)cc2)[C@@H](CO)O1,1,0,5,2,-2,-16,.,
COc1cc(C(=O)NC2CCN(C)CC2)ccc1Nc1ncc2c(n1)N(CCc1ccccc1)CCC(=O)N2C,33,0,4,-16,0,81*,.,RAD52 DNA ctr=i
N/C(=N\OC(=O)c1ccc(F)cc1)c1nonc1N,.,0,.,-1,0,-9,.,
C[C@H](CO)N1C[C@H](C)[C@H](CN(C)C(=O)Nc2ccc3c(c2)OCO3)Oc2c(NC(=O)Nc3ccc4c(c3)OCO4)cccc2C1=O,-5,0,1,1,0,0,.,
CCCN1CCc2c(sc(NC(=O)c3ccc(S(=O)(=O)N4CCN(C(=O)OCC)CC4)cc3)c2C(N)=O)C1,-24,3,0,.,0,-5,.,
NNC(=O)c1cc2cc(OC(F)(F)F)ccc2[nH]1,.,1,.,-25,11,-11,.,
C[C@H](O)C#Cc1cnc2c(c1)C(=O)N([C@H](C)CO)C[C@@H](C)[C@H](CN(C)C(=O)CN1CCOCC1)O2,-3,0,-2,4,.,1,.,
CCCOc1ccc(S(=O)(=O)NCCN2CCOCC2)c2ccccc12,0,.,23*,.,.,.,1,
NC(N)=NN=C1CCC(c2ccccc2)CC1 (stereo unspecified),-2,0,25*,11,0,-17,3,
CCOC(=O)C1=C(C)N(c2ccccc2)C(=O)NC1c1cccc([N+](=O)[O-])c1 (stereo unspecified),-5,0,21*,.,.,.,-4,
CCOc1ccc(C(=O)OCC(=O)Nc2ccc3c(c2)OCCO3)cc1OC,2,0,1,1,-2,-3,.,
O=C(NC1CCCCC1)c1cccc(NC(=O)c2ccccc2Cl)c1,6,0,22*,-8,0,3,1,
Cc1cc(NC(=O)Nc2ccccc2F)ccc1Br,-5,0,40*,-37,.,-1,-1,
Cc1ccc(S(=O)(=O)N(C)C)cc1NC(=O)CSc1nc2ccccc2[nH]1,.,1,.,.,2,.,.,
C[C@@H]1CN([C@H](C)CO)C(=O)c2cc(NC(=O)CCN3CCOCC3)ccc2O[C@@H]1CN(C)C(=O)Nc1ccc2c(c1)OCO2,12,0,2,2,-3,-12,.,
COc1ccc(NC(=O)N(C)C[C@@H]2Oc3ccc(NS(=O)(=O)c4cccs4)cc3CC(=O)N([C@H](C)CO)C[C@@H]2C)cc1,1,0,-3,4,0,.,.,
Cn1cnc(S(=O)(=O)N[C@@H]2C=C[C@H](CC(=O)N3CCN(c4ccccc4)CC3)O[C@@H]2CO)c1,.,0,.,4,0,-3,.,
O=[N+]([O-])c1ccc(O)c(-c2cc(C(F)(F)F)nc(-c3ccccc3)n2)c1,13,0,25*,-28,0,-20,1,
SMILES,RAD54 inh,XiGFP reactiv,PglD inh,rRNA inh HTS,E-selectin induc,RAD52 anneal inh,PglD confirm,others
CC(C)Cc1nc(N2CCN(C(=O)c3ccco3)CC2)c(C#N)c2c1CCC2,-10,.,21*,.,.,.,?,
O=C(NCc1cccnc1)C1CC(c2cccc(Br)c2)=NO1 (stereo unspecified),3,0,23*,6,0,-21,-5,
CCOC(=O)C1CCCN(CCC(=O)Nc2ccc(Br)c(C)c2)C1 (stereo unspecified),-2,0,71*,-10,0,-1,0,
O=C(COc1ccc(S(=O)(=O)N2CCCCC2)cc1)N1CCCCCC1,-1,.,21*,.,.,.,-5,
CNC[C@@H]1Oc2ncc(-c3ccc(C)cc3)cc2C(=O)N([C@H](C)CO)C[C@H]1C,.,-1,.,3,0,-14,.,
Cn1c2ccccc2c2cc(/C=N/NC(=O)c3cc(O)ccc3O)ccc21,-1,0,0,-7,0,-6,.,
O=C(NC[C@@H]1[C@@H](c2ccccc2)[C@@H](CO)N1CC1CCCC1)C1CC1,0,0,2,-1,0,-24,.,
O=C(CSCCO)Nc1cccc(C(F)(F)F)c1,-15,.,23*,.,.,.,-1,
CN(C)c1ccc2nc3ccc(=[N+](C)C)cc-3sc2c1,.,1,.,-53*,.,95*,.,RAD52 DNA ctr=6.8µM*
COc1ccc(S(=O)(=O)Nc2ccc3c(c2)C(=O)N([C@H](C)CO)C[C@H](C)[C@H](CN(C)C(=O)CCCN(C)C)OCCCC[C@@H](C)O3)cc1,-6,0,2,2,0,-13,.,
COc1ccc(S(=O)(=O)Nc2ccc3c(c2)C(=O)N([C@H](C)CO)C[C@@H](C)[C@@H](CN(C)S(=O)(=O)c2ccc(OC)cc2)O3)cc1,2,0,2,1,0,-15,.,
Cc1cccc(NC(=O)CN(C)C(=O)C2CC2)c1C,0,0,22*,9,.,-7,4,
